Test results published in ChEMBL document CHEMBL4007430, “Synthesis and Cytostatic and Antiviral Profiling of Thieno-Fused 7-Deazapurine Ribonucleosides” (J Med Chem, 2017).

Experiments:
BJ = test: Cytotoxicity against human BJ cells assessed as cell growth inhibition after 72 hrs by MTS assay; format: cell-based
Summary of the method: (§1)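 Cells were exposed to compound for 3 days, then stained with MTS as a quantitative metabolic read-out. IC50 is the concentration that inhibits cell growth by 50%.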

MRC5 = test: Cytotoxicity against human MRC5 cells assessed as cell growth inhibition after 72 hrs by MTS assay; format: cell-based; settings: MRC5, 72 h; summary of the method: as §1
[1] = Cytotoxicity against mrp-1/mdr-1 overexpressing human CEM-DNR-bulk cells assessed as cell growth inhibition after 72 hrs by MTS assay; format: functional, cell-based
Summary of the method: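 Cells were exposed to compound for 3 days, then stained with MTS as a quantitative metabolic read-out.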

HCT-116 [2] = test: Cytotoxicity against human HCT116 cells assessed as cell growth inhibition after 72 hrs by MTS assay; format: functional, cell-based; settings: HCT-116, 72 h; summary of the method: as §1
HCT-116 [3] = test: Cytotoxicity against p53 deficient human HCT116 cells assessed as cell growth inhibition after 72 hrs by MTS assay; format: functional, cell-based; settings: HCT-116, 72 h; summary of the method: as §1
K562 = test: Cytotoxicity against human K562 cells assessed as cell growth inhibition after 72 hrs by MTS assay; format: functional, cell-based; settings: K562, 72 h; summary of the method: as §1
[4] = Cytotoxicity against human K562-TAX cells assessed as cell growth inhibition after 72 hrs by MTS assay; format: functional, cell-based; summary of the method: as §1
U2OS = test: Cytotoxicity against human U2OS cells assessed as cell growth inhibition after 72 hrs by MTS assay; format: functional, cell-based
HL-60 = test: Cytotoxicity against human HL60 cells assessed as reduction in cell viability after 72 hrs by XTT assay; format: functional, cell-based; settings: HL-60, 72 h
Summary of the method: (§2)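 Cells were incubated with compound for 3 days. Viability was then measured with the XTT tetrazolium assay.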

HepG2 = test: Cytotoxicity against human HepG2 cells assessed as reduction in cell viability after 72 hrs by XTT assay; format: functional, cell-based; settings: HepG2, 72 h; summary of the method: as §2
HeLa S3 = test: Cytotoxicity against human HeLaS3 cells assessed as reduction in cell viability after 72 hrs by XTT assay; format: functional, cell-based; settings: HeLa S3, 72 h; summary of the method: as §2
A549 = test: Cytotoxicity against human A549 cells assessed as cell growth inhibition after 72 hrs by MTS assay; format: functional, cell-based; settings: A549, 72 h; summary of the method: as §1
Adenosine kinase [5] = target: T1, Adenosine kinase (Homo sapiens, UniProt P55263); test: Drug metabolism in human BJ cells assessed as ADK-mediated 4-(Methylsulfanyl)-8-(beta-D-ribofuranosyl)-8H-thieno[2, 3:4,5]-pyrrolo[2,3-d]pyrimidine-5-O-monophosphate Sodium Salt formation per 5 x10^5 cells at 1 umol/L after 1 hr by UPLC-MS/MS analysis; format: ADME, cell-based; settings: 1 µM
T1 sequence (P55263 whole entry): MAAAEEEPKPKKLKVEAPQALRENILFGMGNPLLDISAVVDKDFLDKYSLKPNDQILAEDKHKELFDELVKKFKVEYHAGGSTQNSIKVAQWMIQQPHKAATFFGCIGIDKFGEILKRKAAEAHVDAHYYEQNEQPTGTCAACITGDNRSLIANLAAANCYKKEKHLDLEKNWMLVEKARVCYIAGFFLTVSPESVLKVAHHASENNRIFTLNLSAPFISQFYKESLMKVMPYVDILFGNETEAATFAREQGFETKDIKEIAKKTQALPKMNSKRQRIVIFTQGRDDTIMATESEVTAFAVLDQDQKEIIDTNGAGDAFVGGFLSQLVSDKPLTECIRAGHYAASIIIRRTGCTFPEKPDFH

Adenosine kinase [6] = target: T1, Adenosine kinase; test: Drug metabolism in human HCT116 cells assessed as ADK-mediated 4-(Methylsulfanyl)-8-(beta-D-ribofuranosyl)-8H-thieno[2, 3:4,5]-pyrrolo[2,3-d]pyrimidine-5-O-monophosphate Sodium Salt formation per 5 x10^5 cells at 1 umol/L after 1 hr by UPLC-MS/MS analysis; format: ADME, cell-based; settings: 1 µM
Adenosine kinase [7] = target: T1, Adenosine kinase; test: Drug metabolism in human BJ cells assessed as ADK-mediated 4-(Methylsulfanyl)-8-(beta-D-ribofuranosyl)-8H-thieno[2, 3:4,5]-pyrrolo[2,3-d]pyrimidine-5-O-monophosphate Sodium Salt formation per 5 x10^5 cells at 1 umol/L after 3 hrs by UPLC-MS/MS analysis; format: ADME, cell-based; settings: 1 µM
Adenosine kinase [8] = target: T1, Adenosine kinase; test: Drug metabolism in human HCT116 cells assessed as ADK-mediated 4-(Methylsulfanyl)-8-(beta-D-ribofuranosyl)-8H-thieno[2, 3:4,5]-pyrrolo[2,3-d]pyrimidine-5-O-monophosphate Sodium Salt formation per 5 x10^5 cells at 1 umol/L after 3 hrs by UPLC-MS/MS analysis; format: ADME, cell-based; settings: 1 µM
Adenosine kinase [9] = target: T1, Adenosine kinase; test: Drug metabolism in human BJ cells assessed as ADK-mediated 4-(Methylsulfanyl)-8-(beta-D-ribofuranosyl)-8H-thieno[2, 3:4,5]-pyrrolo[2,3-d]pyrimidine-5-O-monophosphate Sodium Salt formation per 5 x10^5 cells at 10 umol/L after 1 hr by UPLC-MS/MS analysis; format: ADME, cell-based; settings: 10 µM
Adenosine kinase [10] = target: T1, Adenosine kinase; test: Drug metabolism in human HCT116 cells assessed as ADK-mediated 4-(Methylsulfanyl)-8-(beta-D-ribofuranosyl)-8H-thieno[2, 3:4,5]-pyrrolo[2,3-d]pyrimidine-5-O-monophosphate Sodium Salt formation per 5 x10^5 cells at 10 umol/L after 1 hr by UPLC-MS/MS analysis; format: ADME, cell-based; settings: 10 µM
Adenosine kinase [11] = target: T1, Adenosine kinase; test: Drug metabolism in human BJ cells assessed as ADK-mediated 4-(Methylsulfanyl)-8-(beta-D-ribofuranosyl)-8H-thieno[2, 3:4,5]-pyrrolo[2,3-d]pyrimidine-5-O-monophosphate Sodium Salt formation per 5 x10^5 cells at 10 umol/L after 3 hrs by UPLC-MS/MS analysis; format: ADME, cell-based; settings: 10 µM
Adenosine kinase [12] = target: T1, Adenosine kinase; test: Drug metabolism in human HCT116 cells assessed as ADK-mediated 4-(Methylsulfanyl)-8-(beta-D-ribofuranosyl)-8H-thieno[2, 3:4,5]-pyrrolo[2,3-d]pyrimidine-5-O-monophosphate Sodium Salt formation per 5 x10^5 cells at 10 umol/L after 3 hrs by UPLC-MS/MS analysis; format: ADME, cell-based; settings: 10 µM
Adenosine kinase [13] = target: T1, Adenosine kinase; test: Drug level in human BJ cells assessed as ADK-mediated compound formation treated with 4-(Methylsulfanyl)-8-(beta-D-ribofuranosyl)-8H-thieno[2',3':4,5]-pyrrolo[2,3-d]pyrimidine at 1 umol/L after 1 hr by UPLC-MS/MS analysis; format: ADME, cell-based
Adenosine kinase [14] = target: T1, Adenosine kinase; test: Drug level in human BJ cells assessed as ADK-mediated compound formation treated with 4-(Methylsulfanyl)-8-(beta-D-ribofuranosyl)-8H-thieno[2',3':4,5]-pyrrolo[2,3-d]pyrimidine at 1 umol/L after 3 hrs by UPLC-MS/MS analysis; format: ADME, cell-based
Adenosine kinase [15] = target: T1, Adenosine kinase; test: Drug level in human BJ cells assessed as ADK-mediated compound formation treated with 4-(Methylsulfanyl)-8-(beta-D-ribofuranosyl)-8H-thieno[2',3':4,5]-pyrrolo[2,3-d]pyrimidine at 10 umol/L after 1 hr by UPLC-MS/MS analysis; format: ADME, cell-based
Adenosine kinase [16] = target: T1, Adenosine kinase; test: Drug level in human BJ cells assessed as ADK-mediated compound formation treated with 4-(Methylsulfanyl)-8-(beta-D-ribofuranosyl)-8H-thieno[2',3':4,5]-pyrrolo[2,3-d]pyrimidine at 10 umol/L after 3 hrs by UPLC-MS/MS analysis; format: ADME, cell-based
Adenosine kinase [17] = target: T1, Adenosine kinase; test: Drug level in human HCT116 cells assessed as ADK-mediated compound formation treated with 4-(Methylsulfanyl)-8-(beta-D-ribofuranosyl)-8H-thieno[2',3':4,5]-pyrrolo[2,3-d]pyrimidine at 1 umol/L after 1 hr by UPLC-MS/MS analysis; format: ADME, cell-based
Adenosine kinase [18] = target: T1, Adenosine kinase; test: Drug level in human HCT116 cells assessed as ADK-mediated compound formation treated with 4-(Methylsulfanyl)-8-(beta-D-ribofuranosyl)-8H-thieno[2',3':4,5]-pyrrolo[2,3-d]pyrimidine at 1 umol/L after 3 hrs by UPLC-MS/MS analysis; format: ADME, cell-based
Adenosine kinase [19] = target: T1, Adenosine kinase; test: Drug level in human HCT116 cells assessed as ADK-mediated compound formation treated with 4-(Methylsulfanyl)-8-(beta-D-ribofuranosyl)-8H-thieno[2',3':4,5]-pyrrolo[2,3-d]pyrimidine at 10 umol/L after 1 hr by UPLC-MS/MS analysis; format: ADME, cell-based
Adenosine kinase [20] = target: T1, Adenosine kinase; test: Drug level in human HCT116 cells assessed as ADK-mediated compound formation treated with 4-(Methylsulfanyl)-8-(beta-D-ribofuranosyl)-8H-thieno[2',3':4,5]-pyrrolo[2,3-d]pyrimidine at 10 umol/L after 3 hrs by UPLC-MS/MS analysis; format: ADME, cell-based
Adenosine kinase [21] = target: T1, Adenosine kinase; test: Drug level assessed as human ADK-mediated compound formation treated with 4-(Methylsulfanyl)-8-(beta-D-ribofuranosyl)-8H-thieno[2',3':4,5]-pyrrolo[2,3-d]pyrimidine at 50 uM after 30 mins by HPLC analysis; format: ADME; settings: 0.5 h
CCRF-CEM = test: Cytotoxicity against human CCRF-CEM cells assessed as cell growth inhibition after 72 hrs by MTS assay

## CSc1ncnc2c1c1sccc1n2[C@@H]1O[C@H](COP(=O)([O-])O)[C@@H](O)[C@H]1O.[Na+]
BJ
  IC50: 640 nM
MRC5
  IC50: > 50000 nM
[1]
  IC50: 47600 nM
HCT-116 [2]
  IC50: 110 nM
HCT-116 [3]
  IC50: 130 nM
K562
  IC50: 390 nM
[4]
  IC50: > 50000 nM
U2OS
  IC50: 9890 nM
HL-60
  IC50: 340 nM
HepG2
  IC50: 540 nM
HeLa S3
  IC50: 9610 nM
A549
  IC50: > 50000 nM
Adenosine kinase [5]
  Drug metabolism: 19751.3 pmol
Adenosine kinase [6]
  Drug metabolism: 4124 pmol
Adenosine kinase [7]
  Drug metabolism: 27253.4 pmol
Adenosine kinase [8]
  Drug metabolism: 5737.8 pmol
Adenosine kinase [9]
  Drug metabolism: 62703.9 pmol
Adenosine kinase [10]
  Drug metabolism: 6108.2 pmol
Adenosine kinase [11]
  Drug metabolism: 65894.4 pmol
Adenosine kinase [12]
  Drug metabolism: 15246.3 pmol
Adenosine kinase [13]
  Drug metabolism: Metabolite_Detected
Adenosine kinase [14]
  Drug metabolism: Metabolite_Detected
Adenosine kinase [15]
  Drug metabolism: Metabolite_Detected
Adenosine kinase [16]
  Drug metabolism: Metabolite_Detected
Adenosine kinase [17]
  Drug metabolism: Metabolite_Detected
Adenosine kinase [18]
  Drug metabolism: Metabolite_Detected
Adenosine kinase [19]
  Drug metabolism: Metabolite_Detected
Adenosine kinase [20]
  Drug metabolism: Metabolite_Detected
Adenosine kinase [21]
  Drug metabolism: Metabolite_Detected
CCRF-CEM
  IC50: 200 nM
